In one test the target is Concanavalin A (Con A) (Canavalia ensiformis, UniProt P02866). Nature of the test: biochemical. The test is classed as binding, Canavalia ensiformis (Jack Bean). The note with it: for ΔRct (Rct after Con A immobilization – Rct before): single-component SAM on gold wire.
The next test addresses T1, peanut agglutinin (PNA) (Arachis hypogaea, UniProt P02872).
T1 sequence (P02872 24-273): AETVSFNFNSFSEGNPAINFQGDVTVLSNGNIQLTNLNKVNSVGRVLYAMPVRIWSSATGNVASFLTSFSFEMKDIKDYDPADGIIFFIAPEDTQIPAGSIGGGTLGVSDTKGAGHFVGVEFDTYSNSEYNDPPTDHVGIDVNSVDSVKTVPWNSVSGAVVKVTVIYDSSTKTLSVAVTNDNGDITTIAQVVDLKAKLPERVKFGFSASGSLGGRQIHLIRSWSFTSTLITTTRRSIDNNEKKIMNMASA
Nature of the test: EIS negative control: PNA exposed to SAMs of thiolated mannosides on gold wire. The test is classed as binding. The note with it: single-component SAM of Man-C8-SH on gold wire, 0.5 μM PNA. The method, boiled down:
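Gold wires cleaned in nitric acid, then 0.5 M NaBH4 for 17 h. SAMs formed from thiolated mannoside, alone or with TEG-SH (1.0 mM total in methanol), 17 h at room temperature. Lectin in 10 mM Tris pH 7.4 with 0.1 M NaCl, 1 mM CaCl2, 1 mM MnCl2; 1 h at room temperature, then rinsed. EIS run at 5.0 mm exposed wire in 5 mM 1:1 ferri/ferrocyanide in 10 mM Tris pH 7.4, 100 kHz–1 Hz, 0.22 V vs Ag/AgCl. Rct obtained by Randles-circuit fit of Nyquist plots.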

Test [1] addresses Con A. The note with it: SPR, cited from earlier work. In general terms: SPR reads the build-up and loss of mass on a sensor chip optically.
In test [2] the target is Con A. The settings on record: QCM, cited from earlier work.
For test [3], the system named is Con A. The note with it: ITC, in solution; cited from earlier work. Background: In ITC the heat of successive injections is recorded.
The target in test [4] is Con A. The settings on record: ITC, depending on ligand density on nanoparticles surface; cited from earlier work.

This is an account of results in paper PMC5388449 (Journal of electroanalytical chemistry (Lausanne, …, 2016).

Read-outs that look alike come from different tables or passages of the source.

In the case of `OC[C@H]1O[C@H](OCCCCCCCCS)[C@@H](O)[C@@H](O)[C@@H]1O` [A, 8-mercaptooctyl α-D-mannopyranoside], binding at Concanavalin A (Con A) was characterised by a dissociation constant (Kd) of 70 ± 19 nM. For the same molecule, the ΔRct on Concanavalin A (Con A) (mixed SAM 1:4 Man-C8-SH/TEG-SH on gold wire, 0.5 μM Con A, 1 h) is 495 ± 15 Ω. The “ΔRct (Rct after Con A immobilization – Rct before)” value at Concanavalin A (Con A) (0.5 μM Con A, 1 h) was 299 ± 51 Ω. Further, the “increase in Rct value” at peanut agglutinin (PNA) is recorded as “negligible increase”.
In the case of `OC[C@H]1O[C@H](O[C@@H]2[C@H](O)[C@@H](OCCCCCCCCS)O[C@H](CO)[C@H]2O)[C@@H](O)[C@@H](O)[C@@H]1O` [B, 8-Mercaptooctyl 3-O-(α-D-mannopyranosyl)-α-D-mannopyranoside], the affinity at Concanavalin A (Con A), expressed as Kd, was 75 ± 20 nM.
Regarding `OC[C@H]1O[C@H](OC[C@H]2O[C@H](OCCCCCCCCS)[C@@H](O)[C@@H](O)[C@@H]2O)[C@@H](O)[C@@H](O)[C@@H]1O` [C, 8-Mercaptooctyl 6-O-(α-D-mannopyranosyl)-α-D-mannopyranoside], on Concanavalin A (Con A), the Hill coefficient (usually a measure of the steepness of the concentration-response curve) came to 0.73 ± 0.17, the Kd (usually a measure of binding affinity in units of concentration) stood at 14 ± 4 nM and the LOD is 6 nM.
The matching figures for `OC[C@H]1O[C@H](OC[C@H]2O[C@H](OCCCCCCCCS)[C@@H](O)[C@@H](O[C@H]3O[C@H](CO)[C@@H](O)[C@H](O)[C@@H]3O)[C@@H]2O)[C@@H](O)[C@@H](O)[C@@H]1O` [D, 8-Mercaptooctyl 3,6-di-O-(α-D-mannopyranosyl)-α-D-mannopyranoside]: 0.55 ± 0.05, 30 ± 5 nM and 13 nM.
The matching figures for `OC[C@H]1O[C@H](OC[C@H]2O[C@H](OCCCCCCCCS)[C@@H](O)[C@@H](O)[C@@H]2O[C@H]2O[C@H](CO)[C@@H](O)[C@H](O)[C@@H]2O)[C@@H](O)[C@@H](O)[C@@H]1O` [E, 8-Mercaptooctyl 4,6-di-O-(α-D-mannopyranosyl)-α-D-mannopyranoside]: 0.50 ± 0.06, 81 ± 31 nM and 11 nM.
Turning to `OCCOCCOCCS` [TEG-SH, 8-mercapto-3,6-dioxaoctanol, reference compound], the “ΔRct (Rct after Con A immobilization – Rct before)” value on Concanavalin A (Con A) (0.5 μM Con A, 1 h) was 63 ± 13 Ω.
Take `OC[C@H]1OC(O)[C@@H](O)[C@@H](O)[C@@H]1O` (stereo partly shown) [mannose]: the Kd is 78 nM on Con A [1] (mannose functionalized on a gold surface, multivalent interactions); 135 to 400 nM at Con A [1] (mannose–Con A interaction); 71 nM at Con A [2] (1:2 binding of Con A to mannose); 250 to 400 nM at Con A [2] (mannose–Con A interaction).
Regarding `CO[C@H]1O[C@H](CO)[C@@H](O)[C@H](O)[C@@H]1O` [methyl α-D-mannopyranoside], in the test on Con A [3], the Ka is listed as 0.82 × 10^4 and the Kd was 122000 nM.
As for dimannose, the Kd on Con A [4] is 35 to 175 nM.
